The text below walks through data of ChEMBL document CHEMBL3046830, “Isolation and identification of secondary metabolites of Clitocybe nuda responsible for inhibition of zoospore germination of Phytophthora capsici” (2012).

Calls of active or inactive are those of the source. No cut-off for these calls is given here.

Common to all, as to type: functional
The subject of assay [1] is Phytophthora capsici. As to the kind of experiment: Antimicrobial activity against Phytophthora capsici PCM81 assessed as zoospore germination at 1000 ppm at 24 degC for 8 hr. Summed up:
(§1)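 P. capsici PCM81 sporangia grown 5 days on 10% V8 agar at 24 °C under a 12 h light–dark cycle. Zoospores released in sterile water for 1 day at 24 °C, then chilled at 4 °C for 1 h. The suspension is mixed 1:1 with the sample in a cavity slide and kept moist; a distilled-water mix is the control. Germination is scored after 8 h at 24 °C, counting 100 spores × 4 replicates, with the experiment run twice and analysed by Duncan's test.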

Assay [2] has as its system Phytophthora capsici. As to the kind of experiment: Antimicrobial activity against Phytophthora capsici PCM81 assessed as zoospore germination at 500 ppm at 24 degC for 8 hr. Summed up: as §1
For assay [3], the system named is Phytophthora capsici. As to the kind of experiment: Antimicrobial activity against Phytophthora capsici PCM81 assessed as zoospore germination at 100 ppm at 24 degC for 8 hr. Summed up: as §1
For assay [4], the system named is Phytophthora capsici. As to the kind of experiment: Antimicrobial activity against Phytophthora capsici PCM81 assessed as inhibition of zoospore germination at 500 mg/L at 24 degC for 8 hr. To be noted: for inhibition at 500 µg/mL: PCM81, 8 h. Summed up: as §1

One may read the inhibition as how much of the control response was suppressed. Take `O=Cc1c[nH]c2ccccc12` [3-FORMYLINDOLE]: the Activity in the assay on Phytophthora capsici [1] is given as 0%; in the assay on Phytophthora capsici [2], 0%; in the assay on Phytophthora capsici [3] it was 57%. Moreover, the inhibition entry in the assay on Phytophthora capsici [4] was “Active”.

With `COCC1=C(C)C(=O)C=C(OC)C1=O`, the Activity stood at 0% with Phytophthora capsici [1], 3% in the assay on Phytophthora capsici [2] and 65% in the assay on Phytophthora capsici [3]. Also, in the assay with Phytophthora capsici [4], the inhibition at 500 µg/mL worked out at 97%.

With `O=CC1=CC=C(O)OC1`, the results for the Activity with Phytophthora capsici [1], with Phytophthora capsici [2] and with Phytophthora capsici [3] were 0%, 14.5% and 77%, respectively. Moreover, the inhibition at 500 µg/mL in the assay with Phytophthora capsici [4] worked out at 86%.
